This is an account of results in ChEMBL document CHEMBL4513216, “Probing the Open Global Health Chemical Diversity Library for Multistage-Active Starting Points for Next-Generation Antimalarials” (ACS Infect Dis, 2020).

The data set in a line: Toxicity liver stage against HepG2, at 10uM. The data set is classed as cell-based. Set-up: test concentration 10 uM, cell line HepG2-A16-CD81EGFP. As to conditions: human, HepG2-A16-CD81EGFP cells; read-out: INHIBITION
The procedure, abridged: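 Uninfected HepG2-A16-CD81EGFP cells, 3 × 10^3 per well, 1536-well, plated on prespotted compound at 10 μM final, parasite-free screening media added to match infected plates; puromycin 10 μM positive, DMSO 0.5% negative; run in parallel with 48 h PbLuc assay at 37 °C, 5% CO2; viability by CellTiter-Glo luminescence, normalized to controls.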
On to `CCc1c(C)sc2c1c(N)nc(=O)n2CCN1CCOCC1`, for which the cytotoxicity at 10 µM came out at 1.17%.
To `CC1=Nc2c(c(=O)[nH]n2C(C)C)C(c2ccc3c(c2)n(C)c(=O)n3C)S1` (stereo unspecified) belongs 3.75%; to `O=C(c1ccoc1)N1C[C@@H]2CN(c3ncccn3)C[C@@H]2C1`, -5.3%.
To `Cc1ccnc(OC[C@]23COC[C@H]2CN(C(=O)Cc2ccsc2)C3)n1` belongs -0.376%; to `CC(=O)N1[C@H](Cn2cncn2)C[C@@H]2CN(c3ncccn3)CC[C@@H]21`, -2.96%; to `Cc1ccccc1C(=O)N1CC(C(=O)NCC2CC2)C2(CCOCC2)C1` (stereo unspecified), 3.54%.
In the case of `O=C1NCC[C@]12CN(Cc1ccsc1)C[C@H]2c1ccccc1`, the cytotoxicity at 10 µM is -142%.
To `O=C(CSC1CCc2ccccc2NC1=O)NC1CC1` (stereo unspecified) belongs 6.58%; to `NC(=O)c1c(-c2ccc(Cl)cc2Cl)csc1NC(=O)CCCC(=O)O`, 5.97%; to `CN1CCCC1c1cncc(C(=O)NCCN2CCCC2)n1` (stereo unspecified), 8.6%.
Next, `NC(=O)CN1CCC(c2cncc(-c3cccc(Cl)c3)n2)CC1`: -26.4%.
Regarding `CNS(=O)(=O)c1cccc(S(=O)(=O)Nc2ncc(C)s2)c1`, the cytotoxicity at 10 µM was -4.79%.
To `CCSCc1ccc(C(=O)N2CCCN(CC(N)=O)CC2)cc1` belongs 10.5%; to `COc1cccc(-c2cc(NCc3cscn3)n(C)n2)c1`, 3.69%.
To `CC(Cn1cccn1)NC(=O)C1=Cc2ccccc2OC1` (stereo unspecified) belongs 2.86%.
As for `CC(CNC(=O)c1cc(N2CCNC2=O)ccc1F)c1ccccc1` (stereo unspecified), the cytotoxicity at 10 µM is -2.1%.
Next, `Cc1nnc2n1CCN(C(=O)c1cnc3c(cnn3C(C)C)c1)C2`: -6.69%; `O=C(NCc1ccccc1OCCO)Nc1ccc2c(c1)CCC2`: 9.46%.
Next, `Cc1c(CNC(=O)NCc2cccc(-n3cncn3)c2)cnn1C`: 1.78%.
Next, `COc1c(CNC2CCOc3ccccc32)c(C)nn1C` (stereo unspecified): 4.25%; `CN(C(=O)c1ccc(C#N)cc1)C1CCN(c2ccccn2)CC1`: -7.56%; `Cc1cc(CS(=O)(=O)C(C)c2ccc(F)cc2)on1` (stereo unspecified): -0.0986%.
Turning to `Cc1ccccc1CNCC(O)c1ccc(OC(C)C)cc1` (stereo unspecified), the cytotoxicity at 10 µM is -6.17%.
Next, `O=C(c1ccc(=O)[nH]n1)N1CCC(CN2CCOCC2)CC1`: 4.13%; `COCc1noc(CCC(=O)c2ccc3c(c2)OCCO3)n1`: 0.923%.
Next, `COc1ccc(C)cc1NC(=O)CNc1ccn(CC(N)=O)n1`: -8.28%; `CS(=O)(=O)NCC(=O)NC(Cc1ccccc1)C1CCCC1` (stereo unspecified): 0.69%.
To `CS(=O)(=O)c1nccn1CCOc1ccc(F)cc1Cl` belongs 13.1%; to `CC(NC(=O)COc1ccccc1Cl)c1nnc2n1CCC2` (stereo unspecified), -6%.
As to `COc1ccc(C)cc1C(C)NCc1cccn1C` (stereo unspecified), the cytotoxicity at 10 µM is -5.89%.
Next, `Cc1cccc(-c2nc(C)nn2CN2CCN(S(C)(=O)=O)CC2)c1`: 0.729%; `CC(C)c1nsc(NC2CCOC3(CCCC3)C2)n1` (stereo unspecified): 8.83%.
Next, `Nc1cc2c(nn1)CCN(C(=O)c1ccc(-c3ccco3)[nH]c1=O)C2`: -3.73%; `COc1c(C)cnc(CSc2nnc(C)s2)c1C`: -4.66%.
As to `O=C1NC2(CCN(C(=O)c3ccc(Cl)cn3)CC2)CC1c1ccccc1` (stereo unspecified), the cytotoxicity at 10 µM turned out to be 2.75%.
To `COc1nc2c(cc1C(=O)NC(C)Cc1cnccn1)CCC2` (stereo unspecified) belongs -135%; to `CC(C)(N)c1cn([C@@H]2c3ccccc3C3(CCNCC3)[C@H]2O)nn1`, -4.67%.
As for `COc1cccc(-n2cc(-c3ccnc(NC(CO)C(C)C)n3)cn2)c1` (stereo unspecified), the cytotoxicity at 10 µM was found to be 2.74%.
To `NC(=O)c1ccc(N2CCN(Cc3cccc4nsnc34)CC2)nc1` belongs 34.1%.
As to `Cc1c(NC(=O)NC2CCOCC2)cccc1C(=O)N1CCCC1`, the cytotoxicity at 10 µM came out at 12%.
To `CN(Cc1nc(-c2cccnc2)no1)C(=O)c1c2c(nn1C)CCCC2` belongs 7.54%; to `CC(=O)NCCC1CCCCN1S(=O)(=O)c1cccc(F)c1` (stereo unspecified), -155%.
Regarding `COC(=O)CNC(=O)CC1COc2ccc(C(=O)N(C)C)cc2N1C` (stereo unspecified), the cytotoxicity at 10 µM is -8.8%.
Turning to `CCc1c(C)nn(CCNC(=O)c2cc(C3CC3)n[nH]2)c1C`, the cytotoxicity at 10 µM is -12.1%.
Next, `c1ccc(Cc2nc(CNC3CCOC4(CCOCC4)C3)no2)cc1` (stereo unspecified): -10.6%; `O=S1(=O)C[C@@H]2[C@H](C1)N(Cc1nc3ccccc3[nH]1)CCN2CC1CC1`: -133%.
Take `CC(C)c1cc(NC(=O)c2ccc([S+]([O-])C(C)C)cc2)[nH]n1` (stereo unspecified): the cytotoxicity at 10 µM was -7.52%.
Next, `Cc1cc(C2CCCN(C(=O)CCc3cscn3)C2)n[nH]1` (stereo unspecified): -0.939%; `Cc1cc(C)n(CCN2CCOC(CNc3cccnn3)C2)n1` (stereo unspecified): -3.2%.
In the case of `CC(=O)N1CCCC1C(=O)NCCOc1cccc(F)c1` (stereo unspecified), the cytotoxicity at 10 µM was -7.81%.
Next, `c1ccc2oc(N3CCCC3Cn3cncn3)nc2c1` (stereo unspecified): -14.4%.
To `COc1cc(C)nc(N2CCN(C(=O)c3ccn(C)c(=O)c3)CC2)n1` belongs -12.8%.
Next, `Cc1nc2n(n1)CC(NCc1cnn(-c3ccccc3)n1)CC2` (stereo unspecified): -3.69%; `Cn1cnc2c1CCN(Cc1cccc(C(=O)N3CCCCC3)c1)C2`: -2.75%.
As to `CC(C)c1noc(CCCC(=O)N2CCN(Cc3cccnc3)CC2)n1`, the cytotoxicity at 10 µM was -2.96%.
Next, `c1ccc(-c2nc(CN3CCCCC3Cn3cncn3)co2)cc1` (stereo unspecified): -14.4%; `CC(Cn1cccn1)NC(=O)c1cccs1` (stereo unspecified): -4.26%.
To `Cc1nnc(NC(=O)NCc2ccnc(N(C)C)c2)s1` belongs -10.2%; to `Cc1cn2nc(N3CCCC3Cn3nc(C)nc3C)sc2n1` (stereo unspecified), -14.6%; to `CC(c1cccc(F)c1)N1CCN(Cc2nccn2C)CC1` (stereo unspecified), -7.81%.
To `c1ccc(-c2nc(CN3CCCC(Cn4cncn4)C3)no2)cc1` (stereo unspecified) belongs 3.71%; to `CN(C)CCN(C)C(=O)Cc1ccc2c(c1)OCCO2`, -7.94%.
With `O=C(c1ccnnc1)N1CCN(Cc2cccnc2)c2ncccc2C1`, the cytotoxicity at 10 µM is 0.121%.
With `Cc1cccc(CN2C(=O)CCC23CCN(C(=O)NC(C)C)CC3)n1`, the cytotoxicity at 10 µM worked out at 5%.
On to `CN(C)C(=O)N1CCc2onc(C(=O)Nc3cccnc3)c2C1`, for which the cytotoxicity at 10 µM was 4.85%.
Next, `O=C1[C@H]2CN(Cc3nccs3)C[C@H]2CN1c1cncnc1`: -81.9%.
With `Cc1nc(CN2Cc3nccn3CC(CN3CCOCC3)C2)cs1` (stereo unspecified), the cytotoxicity at 10 µM was determined as 0.951%.
Next, `CN1C(=O)CC(c2ccccc2)C12CCN(CC1CC1)CC2` (stereo unspecified): -1.95%.
To `CO[C@H]1CC[C@H]2[C@H]1OCCN2Cc1ccc(F)cc1` belongs 7.34%.
To `Cc1cccc(CN2CC[C@@H]3[C@@H]2CCN3C(=O)c2cc(C)on2)n1` belongs -0.762%; to `O=C(NC1CCC2(CCC(=O)N2CC2CC2)CC1)c1cnccn1` (stereo unspecified), 0.729%.
